From paper PMC9059984 (RSC Advances, 2019) come the findings set out here.

The term Km denotes the concentration of substrate that gives half-maximal velocity.

Common to all, as to type: biochemical
Test [1] deals with sDTE (Sinorhizobium sp. D-tagatose 3-epimerase). Description: Michaelis-Menten non-linear regression. To be noted: optimum pH 8.0 (Tris-HCl) and 50 °C; Mn2+. The procedure, abridged: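 Enzyme expressed from pET28a(+) in E. coli BL21(DE3) (0.5 mM IPTG, 16 °C, 20 h), purified on Ni-NTA then Resource Q. Standard assay: 20 mM Tris–HCl pH 8.0, 1 μM Mn2+, 0.5 μM enzyme, 50 °C, 10 min; stopped by boiling 5 min; sugars by HPLC-ELSD. Kinetics used four ketose substrates, with Michaelis–Menten non-linear fit; three repeats, mean ± S.D.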

Test [2] concerns the target T1, sDTE (Sinorhizobium sp. D-tagatose 3-epimerase) (Sinorhizobium sp., UniProt Z9YNK1L8X5, M9A).
T1 sequence (Z9YNK1L8X5 1-293 M9A): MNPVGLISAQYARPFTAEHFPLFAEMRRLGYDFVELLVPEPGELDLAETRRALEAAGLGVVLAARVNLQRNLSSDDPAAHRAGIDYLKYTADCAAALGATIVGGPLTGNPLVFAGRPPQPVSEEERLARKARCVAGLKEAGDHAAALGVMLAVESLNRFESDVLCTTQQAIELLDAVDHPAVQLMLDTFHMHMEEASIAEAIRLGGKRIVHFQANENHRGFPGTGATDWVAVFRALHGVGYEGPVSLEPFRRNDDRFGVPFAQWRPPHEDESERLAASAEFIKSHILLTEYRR
Description: D-sorbose formation by HPLC, relative activity. To be noted: […] g/L D-tagatose, […] Mn2+, […] enzyme, pH […] °C, […] min.

Test [3] concerns the target T2, sDTE (Sinorhizobium sp. D-tagatose 3-epimerase) (Sinorhizobium sp., UniProt Z9YNK1L8X5, R65G).
T2 sequence (Z9YNK1L8X5 1-293 R65G): T1 sequence (Z9YNK1L8X5 1-293 M9A) with A9M, R65G
The test is described as follows: D-sorbose formation by HPLC, relative activity. To be noted: […] g/L D-tagatose, […] Mn2+, […] enzyme, pH […] °C, […] min.

Positions count from the first letter of the chain named.

In the case of `O=C(CO)[C@H](O)[C@H](O)[C@H](O)CO` [D-Allulose], the Michaelis-Menten constant (Km) in test [1] was 39.8 ± 1.7 mM.
As to `OCC1(O)OC[C@@H](O)[C@H](O)[C@H]1O` (stereo partly drawn) [D-Sorbose], the Km in test [1] stood at 83 ± 4.3 mM.
With `OCC1(O)OC[C@@H](O)[C@H](O)[C@@H]1O` (stereo partly drawn) [D-Tagatose], the “D-sorbose formation by HPLC, relative activity” value in test [2] was “the mutation of R65G and M9A abolished the catalytic activity toward D-tagatose”; in test [3], “the mutation of R65G and M9A abolished the catalytic activity toward D-tagatose”. Besides, in test [1], the Km amounted to 26 ± 1.2 mM.
On to `OCC1(O)OC[C@@H](O)[C@@H](O)[C@@H]1O` (stereo partly drawn) [D-Fructose], for which, in test [1], the Michaelis-Menten constant (Km) was determined as 54.7 ± 1.3 mM.
